In ChEMBL document CHEMBL1126079, “Synthesis, configuration, and calcium modulatory properties of enantiomerically pure 5-oxo-1,4,5,6,7,8-hexahydroquinoline-3-carboxylates” (J Med Chem, 1992):

How the values were obtained:
Cavia porcellus [1] = organism: Cavia porcellus; assay: Intrinsic activity is the inhibition of contraction of guinea pig ileum value in comparison with nifedipine.; assay type: functional
Outline: (§1)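 Each test substance was given as a single dose to the ileum preparation. BaCl2 contraction was elicited after a 10-min exposure. Between substances the tissue was washed until the initial state returned, then BaCl2 contraction was induced again.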

Cavia porcellus [2] = organism: Cavia porcellus; assay: (§2) Maximum inhibition of BaCl2-stimulated contraction of ileum of guinea pig; assay type: functional; outline: as §1
Cavia porcellus [3] = organism: Cavia porcellus; assay: Effect on BaCl2-stimulated contraction of ileum of guinea pig; assay type: functional; outline: as §1
Cavia porcellus [4] = organism: Cavia porcellus; assay: Maximum inhibition of KCl-stimulated contraction of aortic strips of guinea pig; assay type: functional, Aorta
Outline: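 Aortic strips were held in carbogen-perfused Tyrode solution at 37 °C under 2 g preload, and isometric contractions were recorded after amplification. Contractions were induced with KCl at 67 mmol/L bath concentration to test for antagonism. Between substances the preparation was washed back to its initial state before KCl was given again.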

Cavia porcellus [5] = organism: Cavia porcellus; assay: Intrinsic activity is the inhibition of contraction of guinea pig aorta strips value in comparison with nifedipine.; assay type: functional
Outline: (§3)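 Tissue sat in carbogen-perfused Tyrode solution at 37 °C under a 2 g preload, with isometric recording. KCl (67 mmol/L bath concentration) was added after each substance to test for antagonism, with washing back to the initial state between substances. EC50 and intrinsic activity were derived as in the paper's earlier section 1c.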

Cavia porcellus [6] = organism: Cavia porcellus; assay: Effect on KCl-stimulated contraction of aortic strips of guinea pig; assay type: functional, Aorta; outline: as §3
Cavia porcellus [7] = organism: Cavia porcellus; assay: Intrinsic activity value in comparison with nifedipine.; assay type: functional
Cavia porcellus [8] = organism: Cavia porcellus; assay: as §2; assay type: functional; remark: listed apart in the source
Outline: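 Guinea-pig ileum, single-dose technique: each test substance was added and left for 10 min before BaCl2 contractions were induced. Between substances the preparation was washed until the initial state returned, then BaCl2 contraction was induced again.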

## COC(=O)C1=C(C)NC2=C(C(=O)CCC2)[C@@H]1c1ccc2c(c1)OCO2 (stereo in doubt; 9a)
Cavia porcellus [1]
  IA: 0.44
Cavia porcellus [2]
  Max effect: 42%
Cavia porcellus [3]
  EC50: 25 µM
Cavia porcellus [4]
  Max effect: 38%
Cavia porcellus [5]
  IA: 0.54

## CO/C(O)=C1\C(C)=NC2=C(C(=O)CCC2)C1c1ccc2c(c1)OCO2 (racemic)
Cavia porcellus [6]
  EC50: 2e-06 M l-1
Cavia porcellus [1]
  IA: 0.8
Cavia porcellus [2]
  Max effect: 76%
Cavia porcellus [3]
  EC50: 5e-05 M l-1
Cavia porcellus [4]
  Max effect: 73%
Cavia porcellus [5]
  IA: 1

## CO[C@@H](COC(=O)C1=C(C)NC2=C(C(=O)CCC2)[C@H]1c1ccc2c(c1)OCO2)c1ccccc1
Cavia porcellus [6]
  EC50: 4e-05 M l-1
Cavia porcellus [4]
  Max effect: 42%
Cavia porcellus [5]
  IA: 0.6

## COC(=O)C1=C(C)NC(C)=C(C(=O)OC)C1c1ccccc1[N+](=O)[O-] [NIFEDIPINE]
Cavia porcellus [6]
  EC50: 8.9e-09 M l-1
Cavia porcellus [3]
  EC50: 2e-08 M l-1
Cavia porcellus [7]
  IA: 1
Cavia porcellus [8]
  Inhibition: 95%
Cavia porcellus [4]
  Inhibition: 70%

## CO[C@H](COC(=O)C1=C(C)NC2=C(C(=O)CCC2)[C@@H]1c1ccc2c(c1)OCO2)c1ccccc1
Cavia porcellus [6]
  EC50: 7.1e-06 M l-1
Cavia porcellus [4]
  Max effect: 70%
Cavia porcellus [5]
  IA: 1

## COC(=O)C1=C(C)NC2=C(C(=O)CCC2)[C@@H]1c1ccc2c(c1)OCO2 (stereo in doubt; 9b)
Cavia porcellus [1]
  IA: 0.94
Cavia porcellus [2]
  Max effect: 89%
Cavia porcellus [3]
  EC50: 22 µM
Cavia porcellus [4]
  Max effect: 84%
Cavia porcellus [5]
  IA: 1.2
